ChEMBL document CHEMBL1129630, “Synthesis and structure-activity relationships of retinoid X receptor selective diaryl sulfide analogs of retinoic acid” (J Med Chem, 1996)
pEC50: −log10 of the molar value.

Tests used:
[1] = biological target: T1, Retinoic acid receptor gamma (Mus musculus, UniProt P18911); test: Dissociation constant for binding to Retinoic acid receptor gamma;NA=not active
T1 sequence (P18911 whole entry): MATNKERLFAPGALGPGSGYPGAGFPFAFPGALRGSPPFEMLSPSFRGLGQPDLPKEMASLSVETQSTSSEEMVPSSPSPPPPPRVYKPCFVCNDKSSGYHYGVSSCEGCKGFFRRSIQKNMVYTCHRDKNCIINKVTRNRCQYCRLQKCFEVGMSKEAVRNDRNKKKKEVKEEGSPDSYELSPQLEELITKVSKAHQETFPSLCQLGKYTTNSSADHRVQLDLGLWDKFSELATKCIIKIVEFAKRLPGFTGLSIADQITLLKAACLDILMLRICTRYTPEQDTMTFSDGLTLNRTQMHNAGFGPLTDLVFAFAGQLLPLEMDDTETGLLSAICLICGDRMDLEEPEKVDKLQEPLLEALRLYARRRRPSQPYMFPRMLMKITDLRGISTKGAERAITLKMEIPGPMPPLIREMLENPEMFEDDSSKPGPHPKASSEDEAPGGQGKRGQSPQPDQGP
How it was run: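 Competitive binding assays against each receptor subtype, with Kd values taken from competition.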

[2] = biological target: T2, Retinoic acid receptor RXR-alpha (Homo sapiens, UniProt P19793); test: Transcriptional activation of Retinoid X receptor RXR alpha; parameters: species or system Cercopithecidae
T2 sequence (P19793 whole entry): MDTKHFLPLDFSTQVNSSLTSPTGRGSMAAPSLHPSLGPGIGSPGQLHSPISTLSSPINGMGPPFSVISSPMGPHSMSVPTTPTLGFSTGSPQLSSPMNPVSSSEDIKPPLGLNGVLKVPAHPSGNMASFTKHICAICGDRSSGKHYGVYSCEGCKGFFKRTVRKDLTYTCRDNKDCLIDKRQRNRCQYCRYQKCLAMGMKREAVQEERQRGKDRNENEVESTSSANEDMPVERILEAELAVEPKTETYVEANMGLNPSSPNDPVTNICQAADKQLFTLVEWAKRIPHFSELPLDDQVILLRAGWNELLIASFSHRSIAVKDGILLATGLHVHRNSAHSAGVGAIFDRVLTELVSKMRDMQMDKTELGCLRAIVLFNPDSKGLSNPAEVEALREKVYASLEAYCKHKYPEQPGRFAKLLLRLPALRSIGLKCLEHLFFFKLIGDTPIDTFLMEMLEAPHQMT
How it was run: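 Transient cotransfection of CV-1 cells with the receptor gene construct plus a reporter gene, read as induced transcription. Activity normalized to all-trans RA. EC50 taken as the concentration giving 50% of the maximal observed response. Single experiment, triplicate determinations.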

| Structure (SMILES) | Kd [1] | pEC50 [2] |
| --- | --- | --- |
| Cc1cc2c(cc1Sc1ccc(C(=O)O)cn1)C(C)(C)CCC2(C)C | Not Active |  |
| CC1(C)CCC(C)(C)c2cc(Sc3ccc(C(=O)O)cc3)ccc21 |  | 6.11 |
